Measurements taken from ChEMBL document CHEMBL1811802, “Synthesis and significant cytostatic activity of 7-hetaryl-7-deazaadenosines” (J Med Chem, 2011).

Columns and labels:
HL-60 = experiment: Cytotoxicity against human HL60 cells after 3 days by XTT assay; type: functional, cell-based; details: HL-60, 72 h
Outline: (§1)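 Suspension-grown cell lines, 3-day compound incubation; viability read by XTT metabolic assay; IC50 averaged from four independent experiments.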

CCRF-CEM = experiment: Cytotoxicity against human CCRF-CEM cells after 3 days by XTT assay; type: functional, cell-based; details: 72 h; outline: as §1
[1] = Cytostatic activity against human Hs578 cells after 5 days by SRB assay; type: functional; details: Hs578, 120 h
Outline: (§2)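 Cells seeded per line density, overnight at 37 °C; day-zero plate TCA-fixed. 5-fold serial dilutions added, 5-day incubation; TCA fixation, 0.057% SRB in 1% acetic acid 30 min, dye dissolved in 10 mM Tris pH 10.5, A500. Growth relative to day-zero and untreated; GIC50 from sigmoidal dose–response fit; mean of two independent experiments.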

NCI-H23 = experiment: Cytostatic activity against human NCI-H23 cells after 5 days by SRB assay; type: functional; details: NCI-H23, 120 h; outline: as §2
[2] = Cytotoxicity against human HeLaS3 cells after 3 days by XTT assay; type: functional, cell-based; details: HeLa S3, 72 h; outline: as §1
Adenosine kinase = Adenosine kinase (Homo sapiens, UniProt P55263); experiment: Inhibition of human ADK using [3H]-adenosine by scintillation counting
MT4 = experiment: Cytostatic activity against human MT4 cells after 5 days by SRB assay; type: functional; details: MT4, 120 h
DU-145 = experiment: Cytostatic activity against human DU145 cells after 5 days by SRB assay; type: functional; details: DU-145, 120 h; outline: as §2
HCT-116 = experiment: Cytostatic activity against human HCT116 cells after 5 days by SRB assay; type: functional; details: HCT-116, 120 h; outline: as §2
PC-3 = experiment: Cytostatic activity against human PC3 cells after 5 days by SRB assay; type: functional; details: PC-3, 120 h; outline: as §2
A549 = experiment: Cytostatic activity against human A549 cells after 5 days by SRB assay; type: functional; details: A549, 120 h; outline: as §2
BT-549 = experiment: Cytostatic activity against human BT549 cells after 5 days by SRB assay; type: functional; details: BT-549, 120 h; outline: as §2

Chain of Adenosine kinase (P55263 whole entry): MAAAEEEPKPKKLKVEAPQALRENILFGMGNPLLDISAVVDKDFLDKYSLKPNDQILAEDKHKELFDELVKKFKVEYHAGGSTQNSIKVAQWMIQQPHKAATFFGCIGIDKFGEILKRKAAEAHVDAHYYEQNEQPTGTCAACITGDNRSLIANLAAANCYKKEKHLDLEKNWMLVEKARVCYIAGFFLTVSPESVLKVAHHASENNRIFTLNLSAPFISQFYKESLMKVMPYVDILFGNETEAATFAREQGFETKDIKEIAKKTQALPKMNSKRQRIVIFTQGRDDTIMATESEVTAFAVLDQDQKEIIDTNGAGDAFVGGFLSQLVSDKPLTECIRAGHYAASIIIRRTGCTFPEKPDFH

GI50 (NCI-H23) [nM] | IC50 (Adenosine kinase) [nM] | GI50 (DU-145) [nM] | GI50 (HCT-116) [nM] | GI50 (PC-3) [nM] | GI50 (A549) [nM] | GI50 (BT-549) [nM] | SMILES | IC50 (HL-60) [nM] | IC50 (CCRF-CEM) [nM] | GI50 [1] [nM] | IC50 [2] [nM] | GI50 (MT4) [nM]
35 | > 10000 |  | 18 | 15 |  |  | Nc1ncnc2c1c(-c1cc[nH]n1)cn2[C@@H]1O[C@H](CO)[C@@H](O)[C@H]1O | > 20000 | 130 | 8 | 690 | 18
4 |  |  | 4 | 5 |  |  | Nc1ncnc2c1c(-c1c[nH]nn1)cn2[C@@H]1O[C@H](CO)[C@@H](O)[C@H]1O | 310 | 60 | 3 | 90 | 18
333 |  |  | 65.2 | 87.8 | 160 | 129 | Nc1ncnc2c1c(-c1ccc[nH]1)cn2[C@@H]1O[C@H](CO)[C@@H](O)[C@H]1O | 2040 | 160 | 113 | 1040 | 
6 | > 5000 |  | 2 | 1 |  |  | Nc1ncnc2c1c(-c1ncc[nH]1)cn2[C@@H]1O[C@H](CO)[C@@H](O)[C@H]1O | 100 | 70 | 1 | 440 | 49
5 |  |  | 93 | 42 |  |  | Nc1ncnc2c1c(-c1nccs1)cn2[C@@H]1O[C@H](CO)[C@@H](O)[C@H]1O | 1610 | 20 | 15 | 40 | 42
2 | > 10000 |  | 3 | 2 |  |  | Nc1ncnc2c1c(-c1c[nH]cn1)cn2[C@@H]1O[C@H](CO)[C@@H](O)[C@H]1O | 130 | 70 | 2 | 70 | 28

Second part, the molecule before the results:

SMILES | GI50 (NCI-H23) [nM] | IC50 (Adenosine kinase) [nM] | GI50 (DU-145) [nM] | GI50 (HCT-116) [nM] | GI50 (PC-3) [nM] | GI50 (A549) [nM] | GI50 (BT-549) [nM] | IC50 (HL-60) [nM] | IC50 (CCRF-CEM) [nM] | GI50 [1] [nM] | IC50 [2] [nM] | GI50 (MT4) [nM]
CSc1ccc(-c2cn([C@@H]3O[C@H](CO)[C@@H](O)[C@H]3O)c3ncnc(N)c23)cc1 | 390 | > 10000 | 1870 | 1290 |  |  |  | > 10000 | > 10000 | 1970 | > 10000 | 4400
C#Cc1cn([C@@H]2O[C@H](CO)[C@@H](O)[C@H]2O)c2ncnc(N)c12 | 1 | 200 |  | 2 | 11 |  |  | 90 | 10 | 1 | 20 | 1
Nc1ncnc2c1c(-c1cccc3ccccc13)cn2[C@@H]1O[C@H](CO)[C@@H](O)[C@H]1O | > 10000 | > 10000 | > 10000 | > 10000 |  |  |  | > 10000 | > 10000 | > 10000 | > 10000 | 
Nc1ncnc2c1c(-c1cc3ccccc3o1)cn2[C@@H]1O[C@H](CO)[C@@H](O)[C@H]1O | 5400 | > 10000 |  | 3740 | 6290 | 7020 | > 10000 | > 10000 | 3950 | 6730 | > 10000 | 4800
COc1cccc2c1C(=O)c1c(O)c3c(c(O)c1C2=O)C[C@@](O)(C(=O)CO)C[C@@H]3O[C@H]1C[C@H](N)[C@H](O)[C@H](C)O1 [DOXORUBICIN] | 5 |  |  | 11 | 21 | 16 | 10 |  |  | 6 |  | 
Nc1ncnc2c1c(-c1ccc3ccccc3c1)cn2[C@@H]1O[C@H](CO)[C@@H](O)[C@H]1O | 5350 | > 5000 | 1050 | 5670 |  |  |  | > 10000 | > 10000 | 2160 | > 10000 | 
